The nature of series [1]: Cytotoxicity against CD-1 mouse macrophages at 10 uM. In kind it is cell-based. The note with it: macrophage.
Series [2] addresses NAD(P)H dehydrogenase [quinone] 1 (Mus musculus) (UniProt Q64669). Nature of the series: Induction of NQO1 activity in mouse Hepa-1c1c7 cells after 48 hrs. It is filed as cell-based.
Series [3] in a line: Antiinflammatory activity in CD-1 mouse Macrophage assessed as inhibition of IFN-gamma induced NO production after 48 hrs by Griess reaction. It is filed as functional, cell-based.
Series [4] has as its system RAW264.7. Nature of the series: Induction of HO-1 expression in mouse RAW264.7 cells at 100 nM after 6 hrs by Western blotting. In kind it is functional, cell-based. The method in brief:
(§1)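 RAW 264.7 macrophages were exposed to compound at 10–100 nM for 6 h. HO-1 protein was detected by Western blot of total cell lysates.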

In series [5] the test system is RAW264.7. Nature of the series: Induction of HO-1 expression in mouse RAW264.7 cells at 10 nM after 6 hrs by Western blotting. In kind it is functional, cell-based. The method in brief: as §1
For orientation: A western blot detects proteins with antibodies after separation by electrophoresis.

Series [6] relates to RAW264.7. Nature of the series: Antiinflammatory activity in mouse RAW264.7 cells assessed as inhibition of IFN-gamma induced NO production after 24 hrs by Griess reaction. In kind it is functional, cell-based. The note with it: Mus musculus, RAW264.7, 24 h. The gist of the method: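 RAW 264.7 cells exposed to serial concentrations of compound together with IFN-γ (10 ng/mL) for 24 h; NO in supernatants quantified by Griess reaction. IC50 tested over 0.1 pM to 10 μM in 10-fold steps; values averaged from two separate experiments.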
In general terms: Nitrite, measured by Griess reagent, commonly stands in for NO production.

The test system of series [7] is RAW264.7. Nature of the series: Induction of HO-1 expression in mouse RAW264.7 cells at 300 nM after 6 hrs by Western blotting. In kind it is functional, cell-based. The method in brief:
(§2)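 RAW cells treated with compound for 6 h (30–300 nM range); HO-1 detected in total cell lysates by Western blot.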

Series [8] has as its system RAW264.7. In words: Induction of HO-1 expression in mouse RAW264.7 cells at 30 nM after 6 hrs by Western blotting. It is filed as functional, cell-based. The gist of the method: as §2
[9] abbreviates: Mus musculus, CD-1, Macrophage, 48 h.

Active and inactive are the calls of the source. No cut-off for these calls is given here.

As usually defined, the IC50 is the point on the concentration scale where inhibition reaches its midpoint.

Sequence of NAD(P)H dehydrogenase [quinone] 1 (Mus musculus) (Q64669 whole entry): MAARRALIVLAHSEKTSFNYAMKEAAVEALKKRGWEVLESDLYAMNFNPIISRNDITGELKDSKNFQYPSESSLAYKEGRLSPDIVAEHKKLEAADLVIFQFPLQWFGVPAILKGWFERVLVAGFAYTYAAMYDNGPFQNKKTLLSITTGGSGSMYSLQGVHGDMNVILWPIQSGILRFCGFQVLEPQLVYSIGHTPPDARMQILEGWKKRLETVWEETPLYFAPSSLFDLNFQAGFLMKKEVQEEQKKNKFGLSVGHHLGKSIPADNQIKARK

With `CC1(C)C(=O)C(C#N)=C[C@@]2(C)C3=CC(=O)C=C[C@@]3(C)CC[C@H]12`, the Activity entry in series [1] is on record as “Non-toxic”. The same compound registered a CD in series [2] of 140 nM. In series [3] (setting [9]), the IC50 stood at 0.058 µM.

In the case of `CC1(C)C(=O)C(C#N)=C[C@@]2(C)C3=CC(=O)C(C#N)=C[C@@]3(C)CC[C@H]12`, in series [1], the Activity result is given as “Non-toxic”. This compound returned a CD in series [2] of 19 nM. In addition, the IC50 in series [3] (setting [9]) amounted to 0.0013 µM.

Regarding `CC1(C)C(=O)C(C#N)=C[C@@]2(C)C3=CC(=O)CC[C@@]3(C)CC[C@H]12`, the Activity result in series [1] was “Non-toxic”. Besides, the IC50 in series [3] (setting [9]) came out at 0.026 µM.

Regarding `C#C[C@@]12C=C(C#N)C(=O)C=C1[C@]1(C)C=C(C#N)C(=O)C(C)(C)[C@H]1CC2`, the result in series [4] and in series [5] was Active. Also, in series [2], the CD stood at 0.9 nM. Also, the IC50 in series [6] came to 0.001 µM.

As for `CC1(C)C(=O)C(C#N)=C[C@@]2(C)C3=CC(=O)C(C#N)=C[C@@]3(C#C[Si](C)(C)C)CC[C@H]12`, the result in series [4] and in series [5] was Active. Further, the CD in series [2] was 2.3 nM. Besides, in series [6], the IC50 stood at 0.002 µM.

With `CC1(C)C(=O)C(C#N)=C[C@]2(C)C3=CC(=O)C(C#N)=C[C@]3(C)CC[C@@H]12`, the IC50 in series [3] (macrophage) came to 0.014 µM.

With `C#C[C@]12C=C(C#N)C(=O)C=C1[C@@]1(C)C=C(C#N)C(=O)C(C)(C)[C@@H]1CC2`, the result in series [4] and in series [5] was Active. In series [2], this compound displayed a CD of 2.7 nM.

Regarding `CC1(C)C(=O)C(C#N)=C[C@]2(C)C3=CC(=O)C(C#N)=C[C@]3(C#C[Si](C)(C)C)CC[C@@H]12`, the outcome in series [4] and in series [5] was Active. Further, the CD in series [2] worked out at 3 nM.

`CC1(C)C(=O)C(C#N)=C[C@]2(C)C3=CC(=O)C(C#N)=C[C@]3(C#Cc3nccs3)CCC12` (mixture of isomers) yielded a CD in series [2] of 35 nM. The IC50 in series [6] is 0.01 µM. In addition, the result in series [7] and in series [8] was Active.

In the case of `CC1(C)C(=O)C(C#N)=C[C@]2(C)C3=CC(=O)C(C(N)=O)=C[C@]3(C)CC[C@@H]12` (racemic), in series [1], the Activity entry is “Non-toxic”.

Take `CC(=O)O[C@@H]1CCC=C2[C@@]3(C)C=C(C#N)C(=O)C(C)(C)[C@@H]3CC[C@]21C` (racemic): in series [1], the Activity entry was “Non-toxic”.

`CC1(C)C(=O)C(C#N)=C[C@]2(C)C3=CCC[C@@H](O)[C@]3(C)CC[C@@H]12` (racemic): the Activity result in series [1] is reported as “Non-toxic”.

As for `CC1(C)C(=O)C(C#N)=C[C@]2(C)C3=CC(=O)C[C@@H](O)[C@]3(C)CC[C@@H]12` (racemic), in series [1], the Activity entry is listed as “Non-toxic”.

`COC(=O)C#C[C@]12C=C(C#N)C(=O)C=C1[C@@]1(C)C=C(C#N)C(=O)C(C)(C)[C@@H]1CC2` (racemic): the CD in series [2] was determined as 85 nM. In addition, the IC50 in series [6] stood at 0.02 µM. Also, the outcome in series [7] and in series [8] was Active.

`CC1(C)C(=O)C(C#N)=C[C@]2(C)C3=CC(=O)C(C#N)=C[C@]3(C#CC(=O)O)CC[C@@H]12` (racemic) registered a CD in series [2] of 150 nM. In series [6], the IC50 was found to be 0.1 µM.

On to `C#CC#C[C@]12C=C(C#N)C(=O)C=C1[C@@]1(C)C=C(C#N)C(=O)C(C)(C)[C@@H]1CC2` (racemic), for which the IC50 in series [6] turned out to be 0.003 µM. Also, the result in series [7] and in series [8] was Active.

Turning to `CC1(C)C(=O)C(C(=O)O)=C[C@]2(C)C3=CC(=O)C(C#N)=C[C@]3(C)CC[C@@H]12` (racemic), the Activity result in series [1] is recorded as “Non-toxic”. The IC50 in series [3] (setting [9]) is above 0.6 µM.

On to `COC(=O)C1=C[C@]2(C)C3=CC(=O)C(C#N)=C[C@]3(C)CC[C@H]2C(C)(C)C1=O` (racemic), for which, in series [1], the Activity result was “Non-toxic”. Also, the IC50 in series [3] (setting [9]) was above 0.06 µM.

On to `CC1(C)C(=O)C(C#N)=C[C@]2(C)C3=CC(=O)CC[C@]3(C)CC[C@@H]12` (racemic), for which the Activity entry in series [1] is reported as “Non-toxic”. The IC50 in series [3] (setting [9]) was 0.019 µM; in series [6], 0.057 µM.

On to `CC1(C)C(=O)C(C#N)=C[C@]2(C)C3=CC(=O)C(C#N)=C[C@]3(C#Cc3nccn3COCC[Si](C)(C)C)CC[C@@H]12` (racemic), for which, in series [6], the IC50 is 0.035 µM. The outcome in series [8] was Active.

`Cc1csc(C#C[C@]23C=C(C#N)C(=O)C=C2[C@@]2(C)C=C(C#N)C(=O)C(C)(C)[C@@H]2CC3)n1` (racemic): in series [6], the IC50 is 0.02 µM. The result in series [7] and in series [8] was Active.

As to `CC1(C)C(=O)C(C#N)=C[C@]2(C)C3=CC(=O)C(C#N)=C[C@]3(C#Cc3ccccc3)CC[C@@H]12` (racemic), the IC50 in series [6] came out at 0.05 µM. In addition, the result in series [7] and in series [8] was Active.

`CC[C@]12C=C(C#N)C(=O)C=C1[C@@]1(C)C=C(C#N)C(=O)C(C)(C)[C@@H]1CC2` (racemic) showed a CD in series [2] of 18 nM. The IC50 in series [6] worked out at 0.01 µM. The outcome in series [8] was Active.

Turning to `C=C[C@]12C=C(C#N)C(=O)C=C1[C@@]1(C)C=C(C#N)C(=O)C(C)(C)[C@@H]1CC2` (racemic), in series [2], the CD amounted to 30 nM. Besides, in series [6], the IC50 is 0.01 µM. The result in series [8] was Active.

In the case of `CC(=O)O[C@@H]1CC(=O)C=C2[C@@]3(C)C=C(C#N)C(=O)C(C)(C)[C@@H]3CC[C@]21C` (racemic), the Activity result in series [1] is “Non-toxic”.

On to `CC1(C)C(=O)C(C#N)=C[C@]2(C)C3=CC(=O)C(C(=O)O)=C[C@]3(C)CC[C@@H]12` (racemic), for which, in series [1], the Activity result is reported as “Non-toxic”.

With `COC(=O)C1=C[C@]2(C)CC[C@H]3C(C)(C)C(=O)C(C#N)=C[C@]3(C)C2=CC1=O` (racemic), the Activity result in series [1] is recorded as “Non-toxic”.

Turning to `CC1(C)C(=O)C(C#N)=C[C@]2(C)C3=CC(=O)C(C#N)=C[C@]3(C)CC[C@@H]12` (racemic), the Activity entry in series [1] was “Non-toxic”. In addition, the values for the IC50 in series [3] (macrophage) and in series [6] were 0.0021 µM and 0.023 µM, respectively.

Regarding `CC1(C)C(=O)C(C#N)=C[C@]2(C)C3=CC(=O)C(C#N)=C[C@]3(C#CC#N)CC[C@@H]12` (racemic), in series [6], the IC50 came out at 0.004 µM. In addition, in series [8], the result was Active.

For the compound `CC1(C)C(=O)C(C#N)=C[C@]2(C)C3=CC(=O)C=C[C@]3(C)CC[C@@H]12` (racemic), the Activity result in series [1] was “Non-toxic”. For the same compound, the IC50 in series [6] turned out to be 0.087 µM.

For `COC(=O)[C@]12CCC(C)(C)C[C@H]1[C@H]1C(=O)C=C3[C@@]4(C)C=C(C#N)C(=O)C(C)(C)[C@@H]4CC[C@@]3(C)[C@]1(C)CC2` [BARDOXOLONE METHYL], in series [1], the Activity entry was “Non-toxic”. In addition, in series [3] (setting [9]), the IC50 is 0.0002 µM.

With `C[C@]12CCC(=O)C=C1CC[C@@H]1[C@@H]2[C@@H](O)C[C@@]2(C)[C@H]1CC[C@]2(O)C(=O)CO` [HYDROCORTISONE], in series [1], the Activity result is reported as “Non-toxic”. The IC50 in series [3] (setting [9]) stood at 0.01 µM; in series [6], 0.061 µM.

Source of the values: ChEMBL document CHEMBL1759862, “Tricyclic compounds containing nonenolizable cyano enones. A novel class of highly potent anti-inflammatory and cytoprotective agents” (J Med Chem, 2011).
